Results on 1 molecule are retold here after ChEMBL document CHEMBL4152228, “Structural-based design, synthesis, and antitumor activity of novel alloxazine analogues with potential selective kinase inhibition” (Eur J Med Chem, 2018).

Assay [1] concerns MCF7. The experiment in a line: Induction of apoptosis in human MCF7 cells assessed as viable cells at 1 uM after 72 hrs by annexin V-FITC/propidium iodide staining-based flow cytometric method (reference value: 76%). It is filed as functional. The conditions noted are these: MCF7, 72 h, read-out: Activity. Background: A flow cytometer gives signals particle by particle.
The test system of assay [2] is K562. The assay is described as follows: Antiproliferative activity against human K562 cells after 72 hrs by MTT assay. Type of assay: functional, cell-based. The conditions noted are these: K562, 72 h. In general terms: Tetrazolium dyes change colour on reduction, which living cells bring about.
For assay [3], the system named is MCF7. The assay is described as follows: Induction of apoptosis in human MCF7 cells assessed as late apoptotic cells at 10 uM after 72 hrs by annexin V-FITC/propidium iodide staining-based flow cytometric method (reference value: 2.6%). Type of assay: functional.
Assay [4] relates to MCF7. The assay is described as follows: Induction of apoptosis in human MCF7 cells assessed as increase of early apoptotic cells at 1 to 10 uM after 72 hrs by annexin V-FITC/propidium iodide staining-based flow cytometric method relative to control. It is filed as functional. Put shortly:
(§1)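 MCF-7 cells treated 72 h at final 1, 5, 10 µM, then annexin V-FITC/PI stained in pH 7.4 HEPES binding buffer and analysed by flow cytometry. Early or late apoptotic cell fraction expressed as percent change versus vehicle control: (sample − control)/control × 100. Triplicates.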

In assay [5] the test system is MCF7. The experiment in a line: Induction of apoptosis in human MCF7 cells assessed as late apoptotic cells at 5 uM after 72 hrs by annexin V-FITC/propidium iodide staining-based flow cytometric method (reference value: 2.6%). Type of assay: functional.
In assay [6] the test system is MCF7. The experiment in a line: Induction of apoptosis in human MCF7 cells assessed as early apoptotic cells at 10 uM after 72 hrs by annexin V-FITC/propidium iodide staining-based flow cytometric method (reference value: 9%). Type of assay: functional.
Assay [7] deals with MCF7. The assay is described as follows: Ratio of increase in late apoptotic cells to early apoptotic cells in human MCF7 cells at 10 uM after 72 hrs by annexin V-FITC/propidium iodide staining-based flow cytometric method. It is filed as functional.
For assay [8], the system named is MCF7. The assay is described as follows: Induction of apoptosis in human MCF7 cells assessed as early apoptotic cells at 1 uM after 72 hrs by annexin V-FITC/propidium iodide staining-based flow cytometric method (reference value: 9%). It is filed as functional.
Assay [9] deals with MCF7. The experiment in a line: Induction of apoptosis in human MCF7 cells assessed as increase of early apoptotic cells after 72 hrs by annexin V-FITC/propidium iodide staining-based flow cytometric method. Type of assay: functional, cell-based. Put shortly: as §1
The test system of assay [10] is MCF7. The assay is described as follows: Induction of apoptosis in human MCF7 cells assessed as viable cells at 5 uM after 72 hrs by annexin V-FITC/propidium iodide staining-based flow cytometric method (reference value: 76%). It is filed as functional. The conditions noted are these: MCF7, 72 h, read-out: Activity.
A short description of assay [11]: Antiproliferative activity against human WM793B cells after 72 hrs by MTT assay. It is filed as functional, cell-based. The method in brief:
(§2)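 MTT viability assay. Cells grown in RPMI-1640 with 10% heat-inactivated FBS, L-glutamine and 1% penicillin/streptomycin, used within 20 passages. Seeded at 5×10^3 cells/well, left overnight at 37 °C, then exposed to final concentrations of 0.005–50 µM (0.1% DMSO) for up to 72 h. MTT added for 3 h, formazan dissolved in DMSO, absorbance read at 550 nm. IC50 derived relative to untreated controls.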

The subject of assay [12] is MCF7. The experiment in a line: Induction of apoptosis in human MCF7 cells assessed as necrotic cells at 5 uM after 72 hrs by annexin V-FITC/propidium iodide staining-based flow cytometric method (reference value: 12.6%). Type of assay: functional.
Assay [13] concerns MCF7. The assay is described as follows: Antiproliferative activity against human MCF7 cells after 72 hrs by MTT assay. It is filed as functional, cell-based. The conditions noted are these: MCF7, 72 h. Put shortly: as §2
The subject of assay [14] is MCF7. The experiment in a line: Induction of apoptosis in human MCF7 cells assessed as necrotic cells at 10 uM after 72 hrs by annexin V-FITC/propidium iodide staining-based flow cytometric method (reference value: 12.6%). It is filed as functional.
In assay [15] the test system is HCT-116. The experiment in a line: Antiproliferative activity against human HCT116 cells after 72 hrs by MTT assay. It is filed as functional, cell-based. The conditions noted are these: HCT-116, 72 h. The method in brief: as §2
For assay [16], the system named is A2780. The assay is described as follows: Antiproliferative activity against human A2780 cells after 72 hrs by MTT assay. It is filed as functional, cell-based. The conditions noted are these: A2780, 72 h. The method in brief: as §2
Assay [17] deals with MCF7. The experiment in a line: Induction of apoptosis in human MCF7 cells assessed as early apoptotic cells at 5 uM after 72 hrs by annexin V-FITC/propidium iodide staining-based flow cytometric method (reference value: 9%). Type of assay: functional.
Assay [18] concerns MCF7. The assay is described as follows: Induction of apoptosis in human MCF7 cells assessed as late apoptotic cells at 1 uM after 72 hrs by annexin V-FITC/propidium iodide staining-based flow cytometric method (reference value: 2.6%). Type of assay: functional.
For assay [19], the system named is MCF7. The assay is described as follows: Induction of apoptosis in human MCF7 cells assessed as necrotic cells at 1 uM after 72 hrs by annexin V-FITC/propidium iodide staining-based flow cytometric method (reference value: 12.6%). Type of assay: functional.
The subject of assay [20] is MCF7. The assay is described as follows: Induction of apoptosis in human MCF7 cells assessed as viable cells at 10 uM after 72 hrs by annexin V-FITC/propidium iodide staining-based flow cytometric method (reference value: 76%). The conditions noted are these: MCF7, 72 h, read-out: Activity. It is filed as functional.

What is called IC50 is the concentration needed to halve the response being measured. The low end stands for inhibition by little substance, the high end for a need for much substance.

Where only a bound is given, the exact number is not on record here.

With `O=c1[nH]c(NCc2ccc(CN3CCOCC3)cc2)nc2nc3ccc(Cl)cc3nc12`, the viability at 1 µM in assay [1] came to 82.6%. Besides, the IC50 was greater than 50 µM in [2]; 40.1 µM in assay [11]; 200 nM in assay [13]; 310 nM in assay [15]; 190 nM in assay [16]. In addition, the Activity is 16.4% in assay [3]; 7.8% in assay [5]; 19.3% in [6]; 11.2% in [8]; “Dose-dependent effect” in assay [9]; 4% in assay [12]. Besides, the Activity turned out to be 6.3% in assay [14], 14% in assay [17], 3.2% in assay [18] and 2.9% in assay [19]. Besides, the “fold change (FC)” value in [4] was found to be 2. Also, the Ratio in assay [7] is recorded as 7. Further, the viability at 5 µM in assay [10] came to 74.1%. Further, the viability at 10 µM in assay [20] is 58%.
